Measurements taken from ChEMBL document CHEMBL1123285, “Substituted 1-benzylimidazole-2-thiols as potent and orally active inhibitors of dopamine beta-hydroxylase” (J Med Chem, 1986).
Each block holds one compound with its values, some of them ahead of it.

Columns and labels:
[1] = molecular target: T1, Dopamine beta-hydroxylase (Bos taurus, UniProt P15101); assay: Binding affinity towards Dopamine beta hydroxylase using tyramine substrate at pH 4.5 in the absence of fumarate
T1 sequence (P15101 whole entry): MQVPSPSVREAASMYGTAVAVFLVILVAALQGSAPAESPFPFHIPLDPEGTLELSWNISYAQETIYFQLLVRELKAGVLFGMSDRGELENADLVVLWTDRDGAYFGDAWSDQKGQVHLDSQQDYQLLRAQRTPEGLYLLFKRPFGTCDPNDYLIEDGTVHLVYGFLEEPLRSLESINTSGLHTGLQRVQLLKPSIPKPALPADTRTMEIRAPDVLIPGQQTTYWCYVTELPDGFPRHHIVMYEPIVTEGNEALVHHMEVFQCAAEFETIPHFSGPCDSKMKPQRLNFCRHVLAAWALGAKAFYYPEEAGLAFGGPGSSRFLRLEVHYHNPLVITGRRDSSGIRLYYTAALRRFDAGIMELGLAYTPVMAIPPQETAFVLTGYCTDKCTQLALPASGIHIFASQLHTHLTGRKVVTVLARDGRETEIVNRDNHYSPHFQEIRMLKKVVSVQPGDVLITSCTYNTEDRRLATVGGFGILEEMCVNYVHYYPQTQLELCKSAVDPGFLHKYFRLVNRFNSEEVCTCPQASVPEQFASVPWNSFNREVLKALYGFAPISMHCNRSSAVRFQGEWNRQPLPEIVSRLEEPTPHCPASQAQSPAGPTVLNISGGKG
Summary of the method: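 Homogeneous bovine DBH (sp act. 30–42 U/mg at pH 5.0), tyramine as substrate, pH 4.5, no fumarate. Conditions: 50 mM sodium acetate, ionic strength 0.2, 200 μg/mL bovine catalase, 10 μM Cu²⁺, 10 mM ascorbic acid, 37 °C. Km apparent for tyramine 3.0 mM. Ki fitted with Cleland programs; mean ± SEM.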

[2] = Ratio of dopamine to that of NE levels in mesenteric artery measured at 50 mg/kg po; format: functional
[3] = Ratio of dopamine to that of NE levels in mesenteric artery measured at 100 mg/kg po; format: functional
Summary of the method: (§1)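 Spontaneously hypertensive rats (N = 5) got two oral doses about 18 h apart, either vehicle (5% PEG 400 in 1% methocel) or drug in vehicle, and were killed 2 h after the second dose. The mesenteric artery was homogenized. Dopamine and NE were measured by catechol O-methyltransferase methylation with [methyl-3H]-S-adenosylmethionine, then chromatographic separation and scintillation counting. Values are mean ± SEM.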

[4] = In vivo evaluation ot the compound in spontaneously hypertensive rats for the catecholamine levels by taking the ratio of copamine to norepinephrine; format: functional; summary of the method: as §1
[5] = system: Rattus norvegicus; assay: In vivo evaluation ot the compound in spontaneously hypertensive rats for the mean arterial blood pressure; format: functional
Summary of the method: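 Conscious SHR anesthetized with Brevital Na (10 mg/kg, iv) and femoral artery cannulated to a pressure transducer. After 1-h recovery, baseline MAP taken every 15 min for 1 h. Dosed 50 mg/kg ip unless noted, then MAP recorded every 15–30 min for 4 h. Value at 150 min postdose, mean ± SEM.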

[6] = system: Rattus norvegicus; assay: DBH inhibitory activity was measured as NE levels in mesenteric artery at dose of 25 mg/kg, po; format: functional, organism-based; parameters: dose 25 mg/kg
Summary of the method: (§2)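 SHR (N = 5) dosed orally twice, about 18 h apart, with vehicle (5% PEG 400 in 1% methocel) or drug at the stated dose. Killed 2 h after the second dose. Mesenteric artery homogenized. Catecholamines measured by COMT methylation with [methyl-3H]-S-adenosylmethionine, chromatographic separation of methylated amines and scintillation counting. Mean ± SEM.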

[7] = system: Rattus norvegicus; assay: DBH inhibitory activity was measured as NE levels in mesenteric artery at dose of 50 mg/kg, po; format: functional, organism-based; parameters: dose 50 mg/kg; summary of the method: as §2
[8] = Ratio of dopamine to that of NE levels in mesenteric artery measured at 25 mg/kg po; format: functional; summary of the method: as §1
[9] = system: Rattus norvegicus; assay: DBH inhibitory activity was measured as dopamine levels in mesenteric artery at dose of 25 mg/kg, po.; format: functional, organism-based; parameters: dose 25 mg/kg; summary of the method: as §2
[10] = system: Rattus norvegicus; assay: DBH inhibitory activity was measured as NE levels in mesenteric artery at dose of 100 mg/kg, po; format: functional, organism-based; parameters: dose 100 mg/kg; summary of the method: as §2
[11] = system: Rattus norvegicus; assay: DBH inhibitory activity was measured as dopamine levels in mesenteric artery at dose of 25 mg/kg, po; format: functional, organism-based; parameters: dose 25 mg/kg; summary of the method: as §2
[12] = system: Rattus norvegicus; assay: DBH inhibitory activity was measured as dopamine levels in mesenteric artery at dose of 100 mg/kg, po; format: functional, organism-based; parameters: dose 100 mg/kg; summary of the method: as §2
[13] = In vivo evaluation ot the compound in spontaneously hypertensive rats for the catecholamine levels by taking the ratio of dopamine to norepinephrine; format: functional; summary of the method: as §2

Compound: CCCCc1ccc(C(=O)O)nc1 [FUSARIC ACID]
Ki [1]: 149 nM | Ratio [2]: 0.109

Ki [1]: 41 nM
Compound: Fc1cc(F)cc(Cn2cc[nH]c2=S)c1
Ratio [3]: 0.378 | Ratio [4]: 0.208 | MAP [5]: 105 mmHg | Level [6]: 4.94 µg of tissue | Level [7]: 4 µg of tissue | Ratio [2]: 0.204 | Ratio [8]: 0.155 | Level [9]: 0.765 µg of tissue | Level [10]: 3.05 µg of tissue | Level [11]: 0.3 µg of tissue | Level [12]: 1.06 µg of tissue

Ki [1]: 5.7 nM
Compound: Oc1c(F)cc(Cn2cc[nH]c2=S)cc1F
Ratio [13]: 0.082 | MAP [5]: 137 mmHg

Compound: Oc1ccc(Cn2cc[nH]c2=S)cc1
MAP [5]: 137 mmHg
